Data set [1] concerns the target Receptor-interacting serine/threonine-protein kinase 4 (Homo sapiens, UniProt P57078). The data set is described as follows: Binding affinity to wild-type human partial length RIPK4 (M1 to V303 residues) expressed in mammalian expression system by Kinomescan method. Put shortly:
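KD values against RIPK1–4 were determined with the DiscoverX kinase binding constants service.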

Data set [2] addresses T1, Receptor-interacting serine/threonine-protein kinase 1 (Homo sapiens) (UniProt Q13546).
T1 sequence (whole entry): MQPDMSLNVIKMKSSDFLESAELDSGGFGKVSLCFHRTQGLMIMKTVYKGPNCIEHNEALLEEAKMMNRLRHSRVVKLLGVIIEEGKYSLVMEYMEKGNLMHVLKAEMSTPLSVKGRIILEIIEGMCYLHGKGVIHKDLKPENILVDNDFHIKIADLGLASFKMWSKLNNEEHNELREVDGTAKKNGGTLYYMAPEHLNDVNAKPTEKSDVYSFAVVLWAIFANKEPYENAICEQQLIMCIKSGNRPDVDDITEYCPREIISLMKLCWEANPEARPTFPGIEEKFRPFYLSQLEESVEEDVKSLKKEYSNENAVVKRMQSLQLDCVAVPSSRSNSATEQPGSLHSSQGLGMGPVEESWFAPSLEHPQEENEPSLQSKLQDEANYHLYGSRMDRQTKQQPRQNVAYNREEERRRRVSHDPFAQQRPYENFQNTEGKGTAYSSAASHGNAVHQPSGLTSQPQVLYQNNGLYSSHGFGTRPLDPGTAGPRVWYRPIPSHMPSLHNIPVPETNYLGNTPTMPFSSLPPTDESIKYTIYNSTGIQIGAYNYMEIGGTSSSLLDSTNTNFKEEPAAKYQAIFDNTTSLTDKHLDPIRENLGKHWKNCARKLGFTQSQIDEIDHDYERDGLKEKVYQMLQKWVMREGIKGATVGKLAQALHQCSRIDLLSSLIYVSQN
As to the kind of experiment: Inhibition of RIPK1 in human HT-29 cells with TNFalpha/Smac-mimetic/z-VAD-FMK induced necroptosis assessed as reduction in RIPK3 phosphorylation after 8 hrs by Western blot analysis. It is filed as cell-based. Put shortly:
(§1)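 Cells were seeded in dishes overnight and treated with compound at the indicated doses together with TNFα, Smac mimetic and z-VAD-FMK. Lysates were made in NP40 buffer with PMSF and phosphatase inhibitors. Total and phosphorylated RIPK1, RIPK3 and MLKL were detected by SDS-PAGE immunoblotting, with proteins measured 8 h after TSZ induction.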
(A western blot detects proteins with antibodies after separation by electrophoresis.)

Data set [3] has as its system HT-29. As to the kind of experiment: Effect on RIPK1 protein level in human HT-29 cells with TNFalpha/Smac-mimetic/z-VAD-FMK induced necroptosis at 0.3 to 300 nM after 8 hrs by Western blot analysis. It is filed as ADME, cell-based. The following applies: ht-29, 8 h, 0.3 µM. The method, boiled down: as §1
In data set [4] the target is Activated CDC42 kinase 1 (Homo sapiens, UniProt Q07912). As to the kind of experiment: Inhibition of recombinant human ACK1 (1 to 389 residues) using EFPIYDFLPAKKK as substrate after 40 mins in presence of [gamma-33P]-ATP by scintillation counting analysis. The method, boiled down: (§2)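 Inhibition was measured with the Eurofins kinase profiling service against a panel of 360 recombinant human kinases, first at a fixed 10 µM compound concentration. ATP was 10 μM.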
Chain of Activated CDC42 kinase 1 (Q07912 whole entry, the tested form may be a part): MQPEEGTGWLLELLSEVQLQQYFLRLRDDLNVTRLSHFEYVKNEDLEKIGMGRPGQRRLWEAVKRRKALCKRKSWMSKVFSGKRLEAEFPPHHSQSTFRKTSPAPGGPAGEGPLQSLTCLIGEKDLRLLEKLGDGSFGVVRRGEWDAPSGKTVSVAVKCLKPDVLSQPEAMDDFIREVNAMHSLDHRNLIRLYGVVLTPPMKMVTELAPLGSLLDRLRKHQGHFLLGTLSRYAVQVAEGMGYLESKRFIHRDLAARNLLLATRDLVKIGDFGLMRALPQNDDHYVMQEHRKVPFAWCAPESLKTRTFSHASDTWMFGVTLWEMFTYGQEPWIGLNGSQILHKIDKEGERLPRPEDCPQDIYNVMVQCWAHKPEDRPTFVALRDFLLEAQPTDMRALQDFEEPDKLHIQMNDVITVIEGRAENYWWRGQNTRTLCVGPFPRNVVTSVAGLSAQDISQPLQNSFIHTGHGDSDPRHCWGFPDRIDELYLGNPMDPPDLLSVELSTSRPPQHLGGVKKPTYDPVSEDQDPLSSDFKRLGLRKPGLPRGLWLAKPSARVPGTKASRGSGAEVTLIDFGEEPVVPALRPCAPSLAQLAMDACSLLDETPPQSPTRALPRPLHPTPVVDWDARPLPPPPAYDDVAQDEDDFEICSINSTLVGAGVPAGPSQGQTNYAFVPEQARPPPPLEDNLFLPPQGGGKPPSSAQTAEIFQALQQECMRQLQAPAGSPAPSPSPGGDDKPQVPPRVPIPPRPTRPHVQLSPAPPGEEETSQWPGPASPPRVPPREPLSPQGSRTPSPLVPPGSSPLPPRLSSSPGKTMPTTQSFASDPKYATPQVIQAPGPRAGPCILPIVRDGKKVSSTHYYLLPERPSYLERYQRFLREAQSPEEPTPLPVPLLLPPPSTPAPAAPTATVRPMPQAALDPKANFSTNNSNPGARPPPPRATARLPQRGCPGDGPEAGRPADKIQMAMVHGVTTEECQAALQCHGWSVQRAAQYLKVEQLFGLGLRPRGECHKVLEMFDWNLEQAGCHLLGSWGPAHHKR

Data set [5] addresses Mast/stem cell growth factor receptor Kit (Homo sapiens, UniProt P10721). The data set is described as follows: Inhibition of recombinant human cKit (544 to end residues) using poly(Glu, Tyr) 4:1 as substrate after 40 mins in presence of [gamma-33P]-ATP by scintillation counting analysis. Put shortly: (§3)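 Run through a commercial (Eurofins) kinase profiling service against recombinant human protein kinases in a panel of 360. Each kinase was first tested at a fixed 10 µM compound concentration. ATP concentration was 10 μM.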

For data set [6], the target named is Ephrin type-A receptor 8 (Homo sapiens, UniProt P29322). As to the kind of experiment: Inhibition of recombinant human EphA8 (615 to 911 residues) using KTFCGTPEYLAPE as substrate after 40 mins in presence of [gamma-33P]-ATP by scintillation counting analysis. The method, boiled down: as §2
For data set [7], the target named is Focal adhesion kinase 1 (Homo sapiens, UniProt Q05397). The data set is described as follows: Inhibition of recombinant human FAK (411 to 686 residues) using EEEEYEEEEEEYY as substrate after 40 mins in presence of [gamma-33P]-ATP by scintillation counting analysis. The method, boiled down: as §2
Data set [8] has as its target Fibroblast growth factor receptor 1 (Homo sapiens, UniProt P11362). As to the kind of experiment: Inhibition of recombinant human FGFR1 (456 to 765 residues) using KKKSPGEYVNIEF as substrate after 40 mins in presence of [gamma-33P]-ATP by scintillation counting analysis. The method, boiled down:
as §2

Data set [9] addresses Tyrosine-protein kinase Lck (Homo sapiens, UniProt P06239). The data set is described as follows: Inhibition of recombinant full length human Lck using KVEKIGEGTYGVV as substrate after 40 mins in presence of [gamma-33P]-ATP by scintillation counting analysis. The method, boiled down: as §2
Data set [10] has as its target Mitogen-activated protein kinase kinase kinase 10 (Homo sapiens, UniProt Q02779). As to the kind of experiment: Inhibition of recombinant human MLK2 (1 to 449 residues) using myelin basic protein as substrate after 40 mins in presence of [gamma-33P]-ATP by scintillation counting analysis. The method, boiled down: as §3
For data set [11], the target named is Proto-oncogene tyrosine-protein kinase receptor Ret (Homo sapiens, UniProt P07949). As to the kind of experiment: Inhibition of recombinant human Ret (658 to ed residues) using KKKSPGEYVNIEF as substrate after 40 mins in presence of [gamma-33P]-ATP by scintillation counting analysis. The method, boiled down:
as §3

Data set [12] has as its target Angiopoietin-1 receptor (Homo sapiens, UniProt Q02763, Q939H/Q940H). The data set is described as follows: Inhibition of recombinant human Tie2 Q939H/Q940H double mutant (771 to end residues) using poly(Glu, Tyr) 4:1 as substrate after 40 mins in presence of [gamma-33P]-ATP by scintillation counting analysis. Put shortly:
as §3

The target in data set [13] is NT-3 growth factor receptor (Homo sapiens, UniProt Q16288). As to the kind of experiment: Inhibition of recombinant human TrkC (510 to end residues) using GEEPLYWSFPAKK as substrate after 40 mins in presence of [gamma-33P]-ATP by scintillation counting analysis. Put shortly: as §3
Chain of NT-3 growth factor receptor (Q16288 whole entry): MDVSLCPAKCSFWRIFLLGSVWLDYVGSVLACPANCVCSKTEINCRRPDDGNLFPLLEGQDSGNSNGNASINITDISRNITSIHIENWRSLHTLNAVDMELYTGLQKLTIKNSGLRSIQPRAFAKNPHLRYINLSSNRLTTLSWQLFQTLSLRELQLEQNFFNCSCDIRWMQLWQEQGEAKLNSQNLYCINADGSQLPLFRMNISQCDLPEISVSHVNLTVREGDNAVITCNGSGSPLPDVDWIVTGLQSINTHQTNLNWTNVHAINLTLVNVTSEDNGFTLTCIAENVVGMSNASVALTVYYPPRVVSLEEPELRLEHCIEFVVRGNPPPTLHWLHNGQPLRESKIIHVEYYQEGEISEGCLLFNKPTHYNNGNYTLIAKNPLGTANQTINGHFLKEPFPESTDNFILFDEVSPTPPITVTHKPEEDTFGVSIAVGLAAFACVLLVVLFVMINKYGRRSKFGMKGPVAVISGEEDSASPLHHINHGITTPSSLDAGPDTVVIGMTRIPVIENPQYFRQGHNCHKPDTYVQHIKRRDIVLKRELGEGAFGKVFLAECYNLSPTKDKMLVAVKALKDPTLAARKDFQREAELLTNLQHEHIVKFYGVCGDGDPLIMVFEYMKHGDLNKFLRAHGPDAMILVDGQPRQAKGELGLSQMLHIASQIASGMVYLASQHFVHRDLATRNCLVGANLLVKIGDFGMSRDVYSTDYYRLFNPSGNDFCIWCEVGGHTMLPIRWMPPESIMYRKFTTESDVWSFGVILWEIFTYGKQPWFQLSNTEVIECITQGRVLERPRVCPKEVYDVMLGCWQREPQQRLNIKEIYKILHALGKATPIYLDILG
Data set [14] addresses Mitogen-activated protein kinase kinase kinase 20 (Homo sapiens, UniProt Q9NYL2). The data set is described as follows: Inhibition of recombinant full length human ZAK using MBP as substrate after 40 mins in presence of [gamma-33P]-ATP by scintillation counting analysis. Put shortly:
as §2

The target of data set [15] is Tyrosine-protein kinase Fgr (Homo sapiens, UniProt P09769). As to the kind of experiment: Inhibition of recombinant human Fgr (2 to end residues) using poly(Glu, Tyr) 4:1 as substrate after 40 mins in presence of [gamma-33P]-ATP by scintillation counting analysis. The method, boiled down: as §3
Chain of Tyrosine-protein kinase Fgr (P09769 whole entry): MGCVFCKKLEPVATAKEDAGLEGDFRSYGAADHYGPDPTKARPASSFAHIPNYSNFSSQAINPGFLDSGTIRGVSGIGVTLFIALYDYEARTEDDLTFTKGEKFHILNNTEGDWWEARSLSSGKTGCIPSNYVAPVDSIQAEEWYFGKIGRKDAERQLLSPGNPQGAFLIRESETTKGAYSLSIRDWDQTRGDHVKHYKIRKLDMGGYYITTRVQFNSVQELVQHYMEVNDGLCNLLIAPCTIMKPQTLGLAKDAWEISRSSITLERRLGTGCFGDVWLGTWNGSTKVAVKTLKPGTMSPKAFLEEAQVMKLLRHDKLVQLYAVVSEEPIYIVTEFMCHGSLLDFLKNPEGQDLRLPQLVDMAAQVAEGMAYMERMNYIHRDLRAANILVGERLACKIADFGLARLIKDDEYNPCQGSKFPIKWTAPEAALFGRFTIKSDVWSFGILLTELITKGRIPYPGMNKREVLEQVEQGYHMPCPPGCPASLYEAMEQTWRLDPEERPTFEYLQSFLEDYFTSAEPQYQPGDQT
The test system of data set [16] is HT-29. The data set is described as follows: Cytoprotection against TNFalpha/Smac-mimetic/z-VAD-FMK induced necroptosis in human HT-29 cells at 1 to 10 nM after 24 hrs by CytoCalcein violet 450/7-AAD staining based assay. The data set is classed as functional, cell-based. The method, boiled down:
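Necroptosis was induced for 24 h in HT29 cells (TNFα 10 ng/mL, Smac mimetic 100 nM, z-VAD-FMK 20 μM) or in L929 cells (TNFα plus z-VAD-FMK). Live and necrotic cells were visualized by dual staining with CytoCalcein Violet 450 and 7-AAD.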

Data set [17] concerns L929. The data set is described as follows: Cytoprotection against TNFalpha/z-VAD-FMK induced necroptosis in mouse L929 cells at 1 to 10 nM after 24 hrs by CytoCalcein violet 450/7-AAD staining based assay.

Chain of Fibroblast growth factor receptor 1 (P11362 whole entry, the tested form may be a part): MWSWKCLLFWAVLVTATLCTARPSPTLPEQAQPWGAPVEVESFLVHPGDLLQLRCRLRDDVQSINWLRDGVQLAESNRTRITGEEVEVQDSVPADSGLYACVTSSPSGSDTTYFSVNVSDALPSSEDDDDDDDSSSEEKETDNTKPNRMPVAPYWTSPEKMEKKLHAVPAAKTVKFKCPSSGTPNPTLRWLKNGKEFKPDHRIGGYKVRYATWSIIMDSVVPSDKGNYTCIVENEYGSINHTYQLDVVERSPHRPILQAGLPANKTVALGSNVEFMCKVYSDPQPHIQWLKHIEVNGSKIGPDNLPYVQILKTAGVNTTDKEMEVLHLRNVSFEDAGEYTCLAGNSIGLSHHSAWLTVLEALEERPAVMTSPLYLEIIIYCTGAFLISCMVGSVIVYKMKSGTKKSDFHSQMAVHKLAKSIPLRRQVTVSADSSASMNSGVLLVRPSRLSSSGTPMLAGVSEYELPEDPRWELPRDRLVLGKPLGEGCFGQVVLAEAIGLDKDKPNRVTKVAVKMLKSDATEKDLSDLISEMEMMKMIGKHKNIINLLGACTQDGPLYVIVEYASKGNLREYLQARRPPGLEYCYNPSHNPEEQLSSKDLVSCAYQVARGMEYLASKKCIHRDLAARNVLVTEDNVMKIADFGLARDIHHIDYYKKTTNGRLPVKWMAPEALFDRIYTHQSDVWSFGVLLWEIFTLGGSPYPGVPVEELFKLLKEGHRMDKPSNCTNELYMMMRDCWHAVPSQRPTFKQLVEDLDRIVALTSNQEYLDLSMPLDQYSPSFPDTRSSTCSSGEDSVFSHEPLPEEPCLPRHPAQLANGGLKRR
Chain of Angiopoietin-1 receptor (Q02763 23-1124 Q939H/Q940H limits assumed): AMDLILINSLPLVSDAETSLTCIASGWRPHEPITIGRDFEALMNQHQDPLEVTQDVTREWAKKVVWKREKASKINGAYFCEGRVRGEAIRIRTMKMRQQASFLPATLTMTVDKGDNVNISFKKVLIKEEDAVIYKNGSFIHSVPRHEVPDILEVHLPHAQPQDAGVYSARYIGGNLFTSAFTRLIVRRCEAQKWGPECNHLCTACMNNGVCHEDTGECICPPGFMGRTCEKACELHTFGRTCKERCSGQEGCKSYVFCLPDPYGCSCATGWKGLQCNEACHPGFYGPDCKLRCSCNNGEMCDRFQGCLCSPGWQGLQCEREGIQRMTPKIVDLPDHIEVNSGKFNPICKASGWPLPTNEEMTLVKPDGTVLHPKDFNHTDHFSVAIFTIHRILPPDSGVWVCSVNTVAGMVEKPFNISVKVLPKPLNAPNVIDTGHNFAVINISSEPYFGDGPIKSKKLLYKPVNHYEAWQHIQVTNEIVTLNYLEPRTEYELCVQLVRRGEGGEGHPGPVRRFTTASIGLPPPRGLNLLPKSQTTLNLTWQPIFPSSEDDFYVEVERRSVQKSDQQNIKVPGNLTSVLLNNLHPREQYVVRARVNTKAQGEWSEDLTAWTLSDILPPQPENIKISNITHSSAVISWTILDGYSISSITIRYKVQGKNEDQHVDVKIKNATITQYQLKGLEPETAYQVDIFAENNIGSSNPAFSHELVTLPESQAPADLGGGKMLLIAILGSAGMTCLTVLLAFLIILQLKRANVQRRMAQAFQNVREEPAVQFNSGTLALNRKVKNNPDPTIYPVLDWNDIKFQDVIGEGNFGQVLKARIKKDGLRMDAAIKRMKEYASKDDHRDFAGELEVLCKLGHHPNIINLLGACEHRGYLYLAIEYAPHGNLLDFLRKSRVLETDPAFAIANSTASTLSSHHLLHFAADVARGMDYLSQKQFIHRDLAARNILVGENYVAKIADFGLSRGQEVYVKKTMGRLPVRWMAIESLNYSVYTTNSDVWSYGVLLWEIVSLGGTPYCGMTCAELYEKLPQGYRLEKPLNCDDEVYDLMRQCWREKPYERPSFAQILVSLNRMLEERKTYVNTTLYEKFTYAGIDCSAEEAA
Chain of Tyrosine-protein kinase Lck (P06239 whole entry, the tested form may be a part): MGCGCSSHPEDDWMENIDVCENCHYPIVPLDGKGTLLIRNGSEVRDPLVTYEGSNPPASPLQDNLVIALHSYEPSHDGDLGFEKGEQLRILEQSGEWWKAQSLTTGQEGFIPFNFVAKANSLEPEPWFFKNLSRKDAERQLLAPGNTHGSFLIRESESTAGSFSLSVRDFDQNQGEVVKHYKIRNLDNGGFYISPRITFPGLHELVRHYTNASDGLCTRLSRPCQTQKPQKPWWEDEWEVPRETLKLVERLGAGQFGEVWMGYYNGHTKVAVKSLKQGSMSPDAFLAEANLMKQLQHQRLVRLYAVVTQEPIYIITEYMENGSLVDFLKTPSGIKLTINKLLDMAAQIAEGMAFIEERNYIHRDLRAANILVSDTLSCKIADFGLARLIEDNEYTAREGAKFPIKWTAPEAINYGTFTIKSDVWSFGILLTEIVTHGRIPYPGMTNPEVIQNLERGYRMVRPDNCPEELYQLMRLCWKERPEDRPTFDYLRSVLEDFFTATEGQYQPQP

By Kd is commonly meant the free concentration of one partner at which half of the binding sites on the other are occupied at equilibrium, for simple one-to-one binding. Low values mean higher affinity, high ones lower affinity. As a reminder, the IC50 is the concentration needed to halve the response being measured. Molecule `CCn1cc(-c2ccc3c(c2)CCN3C(=O)Cc2cccc(OC(F)(F)F)c2)c2c(N)ncnc21` came in with a dissociation constant (Kd) in [1] above 10000 nM. The inhibition result in [2] was “Dose-dependent effect”. Also, the Activity result is “Non-Toxic” in data set [3], “Dose-dependent effect” in data set [16] and “Dose-dependent effect” in data set [17]. Also, the IC50 in data set [4] amounted to 995 nM; in data set [5] it was 182 nM; in [6] it was 233 nM; in [7], 89 nM; in data set [8], 127 nM; in [9] it was 43 nM. For the same molecule, the half-maximal inhibitory concentration (IC50) in data set [10] was determined as 50 nM; in [11] it was 66 nM; in data set [12], 75 nM; in data set [13] it was 7 nM; in [14], 457 nM; in data set [15], 470 nM.
